pEC50, pIC50: −log10 of the molar value. The source made the active and inactive calls. No cut-off for these calls is given here.
How the values were obtained:
[1] = target: T1, N-formyl peptide receptor 2 (Homo sapiens, UniProt P25090); assay: Agonist activity at human FPR2 expressed in HEK 293 cells co-expressing Galpha15 measured every 1.5 sec for 80 sec by Fluo-4 NW staining based scanning fluorometric method; assay type: cell-based, HEK293
T1 sequence (P25090 whole entry): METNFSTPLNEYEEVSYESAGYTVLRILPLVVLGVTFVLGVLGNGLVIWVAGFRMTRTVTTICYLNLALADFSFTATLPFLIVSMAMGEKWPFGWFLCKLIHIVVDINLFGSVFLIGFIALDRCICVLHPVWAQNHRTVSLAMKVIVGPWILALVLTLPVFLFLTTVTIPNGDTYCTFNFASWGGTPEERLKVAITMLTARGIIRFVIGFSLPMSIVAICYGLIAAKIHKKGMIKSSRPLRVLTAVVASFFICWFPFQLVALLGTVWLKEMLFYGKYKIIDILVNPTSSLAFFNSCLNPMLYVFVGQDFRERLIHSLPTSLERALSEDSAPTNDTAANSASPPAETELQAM
Procedure, shortened: (§1)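 HEK293 cells were transiently co-transfected with FPR plus Gα15 (Lipofectamine 2000), then reseeded after 24 h on poly-D-lysine plates and grown one more day. Cells were loaded with Fluo-4 NW for 45 min at 37°C. Compound was added and fluorescence (ex 485/em 525 nm) read for 80 s at 1.5 s intervals. Response = maximal peak minus basal.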

fMet-Leu-Phe receptor = target: T2, fMet-Leu-Phe receptor (Homo sapiens, UniProt P21462); assay: Agonist activity at human FPR1 expressed in HEK 293 cells co-expressing Galpha15 measured every 1.5 sec for 80 sec by Fluo-4 NW staining based scanning fluorometric method; assay type: cell-based, HEK293
T2 sequence (P21462 whole entry): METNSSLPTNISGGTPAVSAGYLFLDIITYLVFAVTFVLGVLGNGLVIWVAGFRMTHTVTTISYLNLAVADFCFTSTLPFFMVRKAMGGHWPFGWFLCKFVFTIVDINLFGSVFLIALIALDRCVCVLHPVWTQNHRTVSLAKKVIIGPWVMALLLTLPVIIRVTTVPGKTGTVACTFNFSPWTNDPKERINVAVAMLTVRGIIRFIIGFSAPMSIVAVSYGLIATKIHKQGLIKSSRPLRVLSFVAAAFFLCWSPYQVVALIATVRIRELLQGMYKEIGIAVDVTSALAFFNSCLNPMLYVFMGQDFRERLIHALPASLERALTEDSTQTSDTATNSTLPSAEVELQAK

[2] = target: T3, Formyl peptide receptor 2 (Mus musculus, UniProt O88536); assay: Agonist activity at mouse FPR2 expressed in HEK 293 cells co-expressing Galpha15 measured every 1.5 sec for 80 sec by Fluo-4 NW staining based scanning fluorometric method; assay type: cell-based, HEK293; procedure, shortened: as §1
T3 sequence (O88536 whole entry): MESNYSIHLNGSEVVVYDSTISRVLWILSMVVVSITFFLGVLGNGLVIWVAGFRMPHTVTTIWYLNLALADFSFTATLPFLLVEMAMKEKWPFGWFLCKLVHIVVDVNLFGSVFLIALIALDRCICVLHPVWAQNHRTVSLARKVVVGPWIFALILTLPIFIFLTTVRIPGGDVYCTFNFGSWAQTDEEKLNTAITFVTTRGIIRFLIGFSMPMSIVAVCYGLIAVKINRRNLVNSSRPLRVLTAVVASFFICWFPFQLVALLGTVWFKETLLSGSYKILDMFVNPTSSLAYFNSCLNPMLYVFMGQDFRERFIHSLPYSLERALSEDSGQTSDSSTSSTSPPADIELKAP

[3] = In vivo […] in mouse assessed as reduction in LPS-induced neutrophil infiltration in BALF cells at 1 mg/kg, po relative to control; assay type: functional
Procedure, shortened: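 Mice were given LPS and dosed orally at 1 mg/kg. Neutrophils in BALF were counted, and percent inhibition was calculated.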

Cytochrome P450 3A4 = Cytochrome P450 3A4 (Homo sapiens, UniProt P08684); assay: Inhibition of recombinant human CYP3A4; assay type: ADME
Mus musculus [4] = assay: Cardioprotective activity in C57BL/6 mouse model of LAD coronary artery ligation-induced myocardial infarction assessed as reduction in LV chamber area at 100 mg/kg, po and measured after 28 days; assay type: functional, organism-based; details: time 28.0 day
Procedure, shortened: (§2)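 Male C57BL/6 mice (10-12 weeks) underwent permanent LAD ligation. Captopril was given in drinking water (~100 mg/kg/day). Endpoints were taken at 28 days post-MI, with histomorphometry of LV cross sections for scar length.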

Mus musculus [5] = assay: Cardioprotective activity in C57BL/6 mouse model of LAD coronary artery ligation-induced myocardial infarction assessed as reduction in heart weight at 100 mg/kg, po and measured after 28 days; assay type: functional, organism-based; details: time 28.0 day; procedure, shortened: as §2
Mus musculus [6] = assay: Cardioprotective activity in C57BL/6 mouse model of LAD coronary artery ligation-induced myocardial infarction assessed as reduction in scar length at 0.3 mg/kg, po and measured after 28 days relative to control; assay type: functional, organism-based; details: time 28.0 day
Procedure, shortened: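 Male C57BL/6 mice (10-12 weeks) underwent permanent LAD ligation under ketamine/xylazine, with shams having an untightened suture. Compound (0.3 mg/kg/d) or vehicle was given by oral gavage once daily (5 mL/kg) from post-MI day 4 for 24 days. Endpoints were taken at 28 days post-MI; scar length was quantified from LV cross sections.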

Cytochrome P450 3A4, sequence (P08684 whole entry): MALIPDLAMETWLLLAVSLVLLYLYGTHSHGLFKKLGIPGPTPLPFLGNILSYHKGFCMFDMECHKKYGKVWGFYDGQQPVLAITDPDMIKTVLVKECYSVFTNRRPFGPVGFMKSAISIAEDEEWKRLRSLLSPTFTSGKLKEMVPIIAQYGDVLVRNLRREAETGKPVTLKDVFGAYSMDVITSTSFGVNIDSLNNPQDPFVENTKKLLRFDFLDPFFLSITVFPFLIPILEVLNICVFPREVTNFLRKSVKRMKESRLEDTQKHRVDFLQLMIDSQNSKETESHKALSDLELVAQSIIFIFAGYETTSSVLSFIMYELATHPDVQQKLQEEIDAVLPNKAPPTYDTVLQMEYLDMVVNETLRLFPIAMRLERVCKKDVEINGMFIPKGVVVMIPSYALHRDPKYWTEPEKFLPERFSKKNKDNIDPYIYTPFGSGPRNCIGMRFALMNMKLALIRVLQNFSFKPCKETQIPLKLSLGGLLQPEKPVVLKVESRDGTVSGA

| Compound | pEC50 [1] | pEC50 (fMet-Leu-Phe receptor) | other results |
| --- | --- | --- | --- |
| COc1ccc(CCNC(=O)Nc2ccc(Cl)cc2)cc1 | 6.00 |  |  |
| COc1cc(F)c([C@@H]2CNC(=O)[C@H]2NC(=O)Nc2ccc(C#N)cc2)c(F)c1 |  | 6.46 |  |
| COc1cc(F)c([C@@H]2CNC(=O)[C@H]2NC(=O)Nc2ccc(F)cc2)cc1F |  | 7.77 |  |
| COc1cc(F)c([C@@H]2CNC(=O)[C@H]2NC(=O)Nc2cc3ccccc3s2)c(F)c1 |  | 5.52 |  |
| COc1cnc([C@@H]2CNC(=O)[C@H]2NC(=O)Nc2ccc(F)cc2)c(F)c1 |  | 6.72 |  |
| CCOc1cc(F)c([C@@H]2CNC(=O)[C@H]2NC(=O)Nc2ccc(F)cc2)c(F)c1 | 7.85 |  |  |
| N#Cc1cc(F)c([C@@H]2CNC(=O)[C@H]2NC(=O)Nc2ccc(F)cc2)c(F)c1 | 8.01 | 4.40 |  |
| COc1cc(F)c([C@@H]2CNC(=O)[C@H]2NC(=O)Nc2ccc(Cl)cc2)c(F)c1 |  | 6.92 |  |
| COc1cc(F)c([C@@H]2CNC(=O)[C@H]2NC(=O)Nc2ccc(Cl)s2)c(F)c1 |  | 5.92 | pEC50 [2]: 8.85; inhibition in vivo at 1 mg/kg [3]: 84%; pIC50 (Cytochrome P450 3A4): 5.25 |
| COc1cc(F)c([C@@H]2CNC(=O)[C@H]2NC(=O)Nc2ccc(F)c(F)c2)c(F)c1 |  | 6.09 | pEC50 [2]: 8.07; inhibition in vivo at 1 mg/kg [3]: 4.9%; pIC50 (Cytochrome P450 3A4): < 4.70 |
| COc1cc(F)c([C@@H]2CNC(=O)[C@H]2NC(=O)Nc2cccc(F)c2)c(F)c1 |  | 5.77 |  |
| COc1cc(F)c([C@@H]2CNC(=O)[C@H]2NC(=O)Nc2cc(C)ns2)c(F)c1 |  | 6.54 |  |
| CCc1cc(F)c([C@@H]2CNC(=O)[C@H]2NC(=O)Nc2ccc(F)cc2)c(F)c1 | 8.24 |  |  |
| COc1ccc([C@H]2CNC(=O)[C@@H]2NC(=O)Nc2ccc(Cl)cc2)cc1 | 7.47 |  |  |
| COc1cc(F)c([C@@H]2CNC(=O)[C@H]2NC(=O)Nc2ccccc2F)c(F)c1 | 7.37 |  |  |
| C[C@H](CS)C(=O)N1CCC[C@H]1C(=O)O |  |  | Activity (Mus musculus [4]): Active; Activity (Mus musculus [5]): Active; Activity (Mus musculus [6]): inactive |
| COc1ccc([C@@H]2NC(=O)[C@H]2NC(=O)Nc2ccc(Cl)cc2)cc1 (racemic) | < 7.00 | < 5.00 |  |
| COc1ccc(CC(CO)NC(=O)Nc2ccc(Cl)cc2)cc1 (racemic) | 8.17 |  |  |
| COc1ccc(CC(NC(=O)Nc2ccc(Cl)cc2)C(=O)O)cc1 (racemic) | 7.51 |  |  |
| COc1ccc([C@@H]2NC(=O)[C@@H]2NC(=O)Nc2ccc(Cl)cc2)cc1 (racemic) | 7.92 | < 5.00 |  |
| COc1ccc(CC(C)NC(=O)Nc2ccc(Cl)cc2)cc1 (racemic) | 7.64 |  |  |
| COc1ccc(C2CNC(=O)C2NC(=O)Nc2ccc(Cl)cc2)cc1 (single isomer, unassigned; (-)) | 8.34 |  |  |

The remaining molecules from weak to strong by pEC50 [1], led by results:

| pEC50 [1] | pEC50 (fMet-Leu-Phe receptor) | Compound | other results |
| --- | --- | --- | --- |
| 8.35 |  | COc1cc(F)c([C@@H]2CNC(=O)[C@H]2NC(=O)Nc2ccc(Cl)cn2)c(F)c1 |  |
| 8.40 |  | COc1ccc([C@@H]2CNC(=O)[C@H]2NC(=O)Nc2ccc(F)cc2)c(Cl)c1 |  |
| 8.44 | < 5.00 | COc1ccc(CC(NC(=O)Nc2ccc(Cl)cc2)C(N)=O)cc1 (racemic) |  |
| 8.51 | 7.54 | O=C(Nc1ccc(F)cc1)N[C@@H]1C(=O)NC[C@H]1c1ccc(Cl)cc1F |  |
| 8.70 |  | COc1cc(F)c([C@@H]2CNC(=O)[C@H]2NC(=O)Nc2ccc(C)cc2)c(F)c1 |  |
| 8.72 |  | COc1cc(F)c([C@@H]2CNC(=O)[C@H]2NC(=O)Nc2ncc(Cl)s2)c(F)c1 |  |
| 8.80 |  | COc1ccc([C@@H]2CNC(=O)[C@H]2NC(=O)Nc2ccc(F)cc2)c(C)c1 |  |
| 8.85 |  | CNc1cc(F)c([C@@H]2CNC(=O)[C@H]2NC(=O)Nc2ccc(F)cc2)c(F)c1 |  |
| 9.04 |  | COc1ccc([C@@H]2CNC(=O)[C@@H]2NC(=O)Nc2ccc(Cl)cc2)cc1 (racemic) |  |
| 9.05 |  | COc1ccc([C@@H]2CNC(=O)[C@H]2NC(=O)Nc2ccc(F)cc2)cc1F |  |
| 9.05 |  | COc1ccc(C2CNC(=O)C2NC(=O)Nc2ccc(Cl)cc2)cc1 (single isomer, unassigned; (+)) |  |
| 9.72 | 7.02 | COc1cc(F)c([C@@H]2CNC(=O)[C@H]2NC(=O)Nc2ccc(Br)cc2)c(F)c1 |  |
| 9.74 |  | COc1ccc([C@@H]2CNC(=O)[C@H]2NC(=O)Nc2ccc(Cl)cc2)cc1 (racemic) |  |
| 9.85 | 6.55 | COc1cc(F)c([C@@H]2CNC(=O)[C@H]2NC(=O)Nc2ccc(F)cc2)c(F)c1 | pEC50 [2]: 8.82; inhibition in vivo at 1 mg/kg [3]: 97%; pIC50 (Cytochrome P450 3A4): < 4.70 |
| 9.96 |  | COc1ccc([C@@H]2CCNC(=O)[C@H]2NC(=O)Nc2ccc(Cl)cc2)cc1 (racemic) |  |
| 10.04 |  | COc1ccc([C@@H]2CNC(=O)[C@H]2NC(=O)Nc2ccc(Cl)cc2)cc1 |  |
| 10.06 | 7.14 | COc1cc(F)c([C@@H]2CNC(=O)[C@H]2NC(=O)Nc2ccc(F)c(O)c2)c(F)c1 |  |
| 10.07 |  | COc1ccc([C@@H]2CNC(=O)[C@H]2NC(=O)Nc2ccc(F)cc2)cc1 |  |
| 10.11 | 6.00 | COc1cc(F)c([C@@H]2CNC(=O)[C@H]2NC(=O)Nc2ccc(C)c(O)c2)c(F)c1 | pEC50 [2]: 9.20; inhibition in vivo at 1 mg/kg [3]: 55%; pIC50 (Cytochrome P450 3A4): < 4.70 |
| 10.30 | 7.40 | COc1cc(F)c([C@@H]2CNC(=O)[C@H]2NC(=O)Nc2ccc(Cl)c(O)c2)c(F)c1 |  |
